# Measured values reported in publication PMC11224971 (The Oncologist, 2024).
# Assays:
# Format in all cases: in vivo, human
# [1] = Pediatric MATCH arm H: safety and tolerability
# [2] = Steady-state pharmacokinetics in plasma, cycle 1 day 8
# Summary of the method: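 Plasma was sampled at steady state on cycle 1, day 8, after oral 135 mg/m²/dose BID. AUCSS was calculated by linear trapezoidal approximation through the day-8 24-hour dosing interval. The 24 h concentration was assumed equal to the predose concentration. CLSS was calculated as dose/AUCSS. Cmax, Tmax and t½ were also reported.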
# [3] = tested on: relapsed or refractory advanced solid tumors harboring deleterious genetic alterations in the DDR pathway; test: NCI-COG Pediatric MATCH phase II subprotocol; conditions: 135 mg/m^2/dose BID oral
# Summary of the method: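 Relapsed/refractory pediatric solid tumors (incl. CNS, non-Hodgkin lymphoma, histiocytosis) assigned by centralized tumor sequencing showing a deleterious BRCA1/2, RAD51C/D or ATM alteration, without germline subtraction or LOH analysis. Oral tablets 135 mg/m²/dose (max 225 mg/dose) twice daily, given continuously in 28-day cycles. Primary endpoint was objective response.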
smiles,measurement,setting,value
O=C(c1cc(Cc2n[nH]c(=O)c3ccccc23)ccc1F)N1CCN(C(=O)C2CC2)CC1 [Olaparib],Dose-limiting toxicities,"[1]; 2 patients evaluable for DLT, cycle 1, 135 mg/m^2/dose BID",no dose-limiting toxicities
same,Hematologic toxicity (overall),"[1]; 6 patients evaluable for toxicity, 135 mg/m^2/dose BID",Minimal hematologic toxicity
same,Patients with grade 1/2 anemia,"[1]; number of patients, 6 evaluable for toxicity",3
same,Allergic reaction leading to removal from study,"[1]; one patient (biallelic tumor loss of ATM), first dose, recurring upon rechallenge",acute allergic reaction (hives)
same,"Clearance at steady state, mean ± SD","[2]; dose/AUCSS, dose level 1, 135 mg/m^2 BID oral tablet, n = 3",4.1 ± 3.6 L/h/m^2
same,AUC(0-t),"[2]; human, plasma, po, 135 mg/m2",48800 ± 27800 ng·h/mL
same,Cmax,"[2]; human, plasma, po, 135 mg/m2",7500 ± 2700 ng/mL
same,Tmax,"[2]; human, plasma, po, 135 mg/m2",1 to 4 h
same,half-life,"[2]; human, plasma, po, 135 mg/m2",5.6 ± 4.6 h
same,Objective response (complete + partial response),[3]; 6 patients enrolled,no responses
same,"Median duration assessments, OS","[3]; 6 patients, 95% CI: 0.8-NA",2.5 months (95% CI: 0.8-NA)
same,"Median duration assessments, PFS","[3]; Kaplan-Meier, 6 patients, 95% CI: 0.4-NA",1.5 months (95% CI: 0.4-NA)
same,"Response assessment, PD (number of patients, %)","[3]; RECIST 1.1, 6 patients evaluated for efficacy",3 (50%)
